Laboratory results published in ChEMBL document CHEMBL1649438, “Activities of ceftobiprole and other cephalosporins against extracellular and intracellular (THP-1 macrophages and keratinocytes) forms of methicillin-susceptible and methicillin-resistant Staphylococcus aureus” (Antimicrob Agents Chemother, 2009).
Values after ≈ are worked out from the molar mass of the structure shown.

How the values were obtained:
Staphylococcus aureus [1] = assay: Antimicrobial activity against Panton-valentine leucocidin-positive community-acquired methicillin-resistant Staphylococcus aureus N4090440 infected in human THP-1 cells assessed as change in bacterial count after 24 hrs; format: functional, organism-based; conditions: N4090440, THP-1, 24 h
Outline: (§1)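 THP-1 human macrophages infected with S. aureus (postphagocytosis inoculum 1.5 × 10^6 to 3.0 × 10^6 CFU/mg cell protein), then incubated 24 h with increasing extracellular antibiotic concentrations. Change in log10 CFU/mg cell protein from the postphagocytosis inoculum, n = 3. Hill function fitted on log-transformed data. Low-concentration value (E0) and high-concentration value (Emax) are extrapolated. Where a pH is given, concentrations are expressed as multiples of the broth MIC at that pH.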

Staphylococcus aureus [2] = assay: Antimicrobial activity against methicillin-susceptible Staphylococcus aureus […] infected in human THP-1 cells assessed as bacterial count per mg of cell protein at high extracellular compound concentration after 24 hrs at pH 7.4; format: functional
Outline: (§2)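 Human THP-1 macrophage-like cells were infected with S. aureus to a postphagocytosis inoculum of 1.5 × 10^6 to 3.0 × 10^6 CFU/mg cell protein. Cells were then exposed 24 h to increasing extracellular antibiotic concentrations. Response was the log10 CFU change per mg protein from the postphagocytosis inoculum, n = 3. A Hill function was fitted on log-transformed axes. E0 and Emax were extrapolated to infinitely low and high concentrations. Cs was read by graphical interpolation. Concentrations were expressed as multiples of the broth MIC at pH 5.5 or pH 7.4.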

Staphylococcus aureus [3] = assay: Antimicrobial activity against Panton-valentine leucocidin-positive community-acquired methicillin-resistant Staphylococcus aureus N4090440 infected in human THP-1 cells assessed as bacterial count per mg of cell protein at low extracellular compound concentration after 24 hrs; format: functional; outline: as §1
Staphylococcus aureus [4] = assay: Antimicrobial activity against Panton-valentine leucocidin-positive community-acquired methicillin-resistant Staphylococcus aureus N4090440 infected in human THP-1 cells assessed as bacterial count per mg of cell protein at high extracellular compound concentration after 24 hrs at pH 5.5; format: functional; outline: as §1
Staphylococcus aureus [5] = assay: Antimicrobial activity against hospital-acquired vancomycin-intermediate Staphylococcus aureus NRS18 infected in human THP-1 cells assessed as change in bacterial count after 24 hrs at pH 7.4; format: functional, organism-based; conditions: NRS18, THP-1, 24 h
Outline: (§3)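 THP-1 macrophages infected as described previously, with a postphagocytosis inoculum of 1.5 × 10⁶ to 3.0 × 10⁶ CFU/mg cell protein. Cells were exposed 24 h to increasing extracellular antibiotic concentrations. Response is the change in log10 CFU/mg protein from the inoculum (n = 3), fitted to a Hill function. E0 and Emax were extrapolated to infinitely low and high concentrations. EC50 and static concentration (graphical interpolation) are expressed as multiples of the broth MIC at pH 5.5 or 7.4.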

Staphylococcus aureus [6] = assay: Antimicrobial activity against hospital-acquired vancomycin-intermediate Staphylococcus aureus NRS18 infected in human THP-1 cells assessed as bacterial count per mg of cell protein at high extracellular compound concentration after 24 hrs at pH 7.4; format: functional; outline: as §2
Staphylococcus aureus [7] = assay: Antimicrobial activity against Panton-valentine leucocidin-positive community-acquired methicillin-resistant Staphylococcus aureus isolate MEH2225605 infected in human THP-1 cells assessed as change in bacterial count after 24 hrs at pH 7.4; format: functional, organism-based; conditions: isolate MEH2225605, THP-1, 24 h; outline: as §1
Staphylococcus aureus [8] = assay: Antimicrobial activity against Panton-valentine leucocidin-positive community-acquired methicillin-resistant Staphylococcus aureus STA 44 infected in human THP-1 cells assessed as change in bacterial count after 24 hrs; format: functional, organism-based; conditions: STA 44, THP-1, 24 h; outline: as §1
Staphylococcus aureus [9] = assay: Antimicrobial activity against Panton-valentine leucocidin-positive community-acquired methicillin-resistant Staphylococcus aureus N4090440 infected in human THP-1 cells assessed as bacterial count per mg of cell protein at high extracellular compound concentration after 24 hrs; format: functional; outline: as §1
Staphylococcus aureus [10] = assay: Antimicrobial activity against Panton-valentine leucocidin-positive community-acquired methicillin-resistant Staphylococcus aureus N4042228 infected in human THP-1 cells assessed as bacterial count per mg of cell protein at high extracellular compound concentration after 24 hrs; format: functional; outline: as §1
Staphylococcus aureus [11] = assay: Antimicrobial activity against methicillin-susceptible Staphylococcus aureus […] infected in human THP-1 cells assessed as bacterial count per mg of cell protein at high extracellular compound concentration after 24 hrs at pH 5.5; format: functional; outline: as §2
Staphylococcus aureus [12] = assay: Antimicrobial activity against methicillin-susceptible Staphylococcus aureus […] infected in human THP-1 cells assessed as bacterial count per mg of cell protein at low extracellular compound concentration after 24 hrs; format: functional; outline: as §2
Staphylococcus aureus [13] = assay: Antimicrobial activity against Panton-valentine leucocidin-positive community-acquired methicillin-resistant Staphylococcus aureus N4090440 infected in human THP-1 cells assessed as bacterial count per mg of cell protein at low extracellular compound concentration after 24 hrs at pH 5.5; format: functional; conditions: pooled result: one value given for 6 cell lines, strains, targets or settings; outline: as §1
Staphylococcus aureus [14] = assay: Antimicrobial activity against methicillin-susceptible Staphylococcus aureus NRS52 infected in human THP-1 cells assessed as bacterial count per mg of cell protein at high extracellular compound concentration after 24 hrs at pH 5.5; format: functional; outline: as §2
Staphylococcus aureus [15] = assay: Bacteriostatic activity against Panton-valentine leucocidin-positive community-acquired methicillin-resistant Staphylococcus aureus STA 228 infected in human THP-1 cells assessed as change in bacterial count after 24 hrs at pH 5.5; format: functional; outline: as §3
Staphylococcus aureus [16] = assay: Antimicrobial activity against Panton-valentine leucocidin-positive community-acquired methicillin-resistant Staphylococcus aureus STA 228 infected in human THP-1 cells assessed as bacterial count per mg of cell protein at low extracellular compound concentration after 24 hrs; format: functional; outline: as §1
Staphylococcus aureus [17] = assay: Antimicrobial activity against methicillin-susceptible Staphylococcus aureus ATCC 11632 infected in human THP-1 cells assessed as bacterial count per mg of cell protein at high extracellular compound concentration after 24 hrs at pH 7.4; format: functional; outline: as §2
Staphylococcus aureus [18] = assay: Antimicrobial activity against Panton-valentine leucocidin-positive community-acquired methicillin-resistant Staphylococcus aureus isolate MEH2225605 infected in human THP-1 cells assessed as bacterial count per mg of cell protein at high extracellular compound concentration after 24 hrs; format: functional; outline: as §1
Staphylococcus aureus [19] = assay: Antimicrobial activity against hospital-acquired methicillin-resistant Staphylococcus aureus ATCC 33591 infected in human THP-1 cells assessed as change in bacterial count after 24 hrs at pH 5.5; format: functional, organism-based; conditions: ATCC 33591, THP-1, 24 h; outline: as §3
Staphylococcus aureus [20] = assay: Antimicrobial activity against hospital-acquired methicillin-resistant Staphylococcus aureus […] infected in human THP-1 cells assessed as bacterial count per mg of cell protein at low extracellular compound concentration after 24 hrs; format: functional; outline: as §3
Staphylococcus aureus [21] = assay: Antimicrobial activity against methicillin-susceptible Staphylococcus aureus NRS52 infected in human THP-1 cells assessed as change in bacterial count after 24 hrs at pH 5.5; format: functional, organism-based; conditions: NRS52, THP-1, 24 h; outline: as §3
Staphylococcus aureus [22] = assay: Antimicrobial activity against hospital-acquired methicillin-resistant Staphylococcus aureus ATCC 33591 infected in human THP-1 cells assessed as bacterial count per mg of cell protein at low extracellular compound concentration after 24 hrs; format: functional; outline: as §3
Staphylococcus aureus [23] = assay: Antimicrobial activity against hospital-acquired vancomycin-resistant Staphylococcus aureus VRS1 infected in human THP-1 cells assessed as change in bacterial count after 24 hrs at pH 7.4; format: functional, cell-based; conditions: VRS1, THP-1, 24 h; outline: as §3

Question: For `Nc1nc(/C(=N/O)C(=O)N[C@@H]2C(=O)N3C(C(=O)O)=C(/C=C4\CCN([C@@H]5CCNC5)C4=O)CS[C@H]23)ns1` [CEFTOBIPROLE], which EC50 (Staphylococcus aureus [1]) is on record?
Answer: 0.08 µg/mL (≈ 0.15 µM)

Question: What about the log10cfu (Staphylococcus aureus [2]) of the same molecule?
Answer: -1.04

Question: And the log10cfu (Staphylococcus aureus [3])?
Answer: 3.39

Question: And the log10cfu (Staphylococcus aureus [4])?
Answer: -1.02

Question: What about the EC50 (Staphylococcus aureus [5]) of the same molecule?
Answer: 0.28 ×MIC

Question: What about the log10cfu (Staphylococcus aureus [6]) of the same molecule?
Answer: -0.99

Question: And the EC50 (Staphylococcus aureus [7])?
Answer: 0.33 ×MIC

Question: What about the EC50 (Staphylococcus aureus [8]) of the same molecule?
Answer: 0.94 µg/mL (≈ 1.76 µM)

Question: And the log10cfu (Staphylococcus aureus [9])?
Answer: -1.05

Question: What about the log10cfu (Staphylococcus aureus [10]) of the same molecule?
Answer: -1.12

Question: What about the log10cfu (Staphylococcus aureus [11]) of the same molecule?
Answer: 1.04

Question: And the log10cfu (Staphylococcus aureus [12])?
Answer: 3.49

Question: What about the log10cfu (Staphylococcus aureus [13]) of the same molecule?
Answer: 2.78

Question: What about the log10cfu (Staphylococcus aureus [14]) of the same molecule?
Answer: 1.04

Question: And the Activity (Staphylococcus aureus [15])?
Answer: 1.45 × MIC

Question: And the log10cfu (Staphylococcus aureus [16])?
Answer: 2.87

Question: What about the log10cfu (Staphylococcus aureus [17]) of the same molecule?
Answer: -1.04

Question: What about the log10cfu (Staphylococcus aureus [18]) of the same molecule?
Answer: -0.97

Question: What about the EC50 (Staphylococcus aureus [19]) of the same molecule?
Answer: 0.77 × MIC

Question: And the log10cfu (Staphylococcus aureus [20])?
Answer: 2.46

Question: And the EC50 (Staphylococcus aureus [21])?
Answer: 0.41 × MIC

Question: And the log10cfu (Staphylococcus aureus [22])?
Answer: 2.47

Question: And the EC50 (Staphylococcus aureus [23])?
Answer: 0.28 ×MIC
